Measured values published in ChEMBL document CHEMBL1268855 (J Nat Prod, 2010).
Active and inactive are the calls of the source. The rule behind the calls is not given here.

Columns and labels:
Influenza A virus [1] = assay: Antiviral activity against influenza A virus A/PR/8/34(H1N1) infected in MDCK cells assessed as protection against virus-induced cytopathic effect after 3 to 4 days by neutral red dye assay; format: functional
Outline: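 Near-confluent MDCK monolayers (1 × 10^5 cells/well) inoculated with virus for 1 h, then medium replaced with DMEM containing 10 µg/mL trypsin plus compounds at several concentrations. Incubated 3-4 days at 37 °C, 5% CO2.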

Neuraminidase [2] = molecular target: T1, Neuraminidase (Influenza A virus, UniProt B4URF0); assay: Inhibition of Influenza A virus (A/chicken/Korea/01310/2001 (H9N2)) neuraminidase after 30 mins by spectrofluorimetric analysis
T1 sequence (B4URF0 whole entry): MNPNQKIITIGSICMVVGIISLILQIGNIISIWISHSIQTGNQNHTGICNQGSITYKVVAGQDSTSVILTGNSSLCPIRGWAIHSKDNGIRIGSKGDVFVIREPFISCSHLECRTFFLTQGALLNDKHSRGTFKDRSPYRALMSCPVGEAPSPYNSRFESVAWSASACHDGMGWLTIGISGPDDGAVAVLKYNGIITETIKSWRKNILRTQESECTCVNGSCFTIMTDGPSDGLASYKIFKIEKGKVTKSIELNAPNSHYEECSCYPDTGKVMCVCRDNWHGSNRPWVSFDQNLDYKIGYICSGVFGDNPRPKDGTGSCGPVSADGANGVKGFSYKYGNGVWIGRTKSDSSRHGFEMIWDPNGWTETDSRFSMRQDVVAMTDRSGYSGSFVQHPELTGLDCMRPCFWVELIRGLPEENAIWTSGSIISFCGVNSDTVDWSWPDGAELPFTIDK

Neuraminidase [3] = molecular target: T1, Neuraminidase; assay: Inhibition of Influenza A virus (A/Sw/Kor/CAH1/04 (H1N1) KCTC 11165BP neuraminidase after 30 mins by spectrofluorimetric analysis
Influenza A virus [4] = assay: Antiviral activity against influenza A virus A/PR/8/34(H1N1) infected in MDCK cells at 3.18 uM after 24 hrs by immunofluorescence assay; format: functional, organism-based
Outline: (§1)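 MDCK cells on chamber slides infected with A/PR/8/34 at 1000 TCID50/mL for 2 h in infection medium (DMEM, 0.5% BSA, 1.5 µg/mL trypsin). Then cultured with compound in 5% FBS DMEM for 24 h at 37 °C. Cells fixed in 4% paraformaldehyde, permeabilised, stained with anti-M1 monoclonal antibody, FITC anti-mouse IgG secondary and DAPI. Fluorescence-positive cells counted by fluorescence microscopy.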

Influenza A virus [5] = assay: Antiviral activity against influenza A virus A/PR/8/34(H1N1) infected in MDCK cells at 15.92 uM after 24 hrs by immunofluorescence assay; format: functional, organism-based; outline: as §1
MDCK = assay: Cytotoxicity against MDCK cells at 97.56 uM after 48 hrs by neutral red dye assay; format: cell-based, Canis lupus familiaris; conditions: dog

Structure (SMILES)	IC50 (Neuraminidase [2]) [µM]	IC50 (Neuraminidase [3]) [µM]	other results
COc1c(C)c(O)c(C)c(O)c1C(=O)/C=C/c1ccccc1O			CC50 (Influenza A virus [1]): > 120 µM
COc1c(C)c(O)c2c(c1C=O)O[C@H](c1ccccc1)CC2=O	299	290	
Cc1c(O)c(C)c2c(c1O)C(=O)[C@H](O)[C@@H](c1ccccc1)O2	368	375	
COc1cc(O)c(C)c(O)c1C(=O)/C=C/c1ccccc1			CC50 (Influenza A virus [1]): 135 µM
COc1c(C)c(O)c(C)c2c1C(=O)C[C@@](O)(c1ccccc1)O2	285	283	
COc1c(C)c(O)c2c(c1C)O[C@H](c1ccccc1)CC2=O	> 500	> 500	
COc1c(C)c(O)c(C)c2occ(-c3ccccc3)c(=O)c12	391	431	
COc1c(C)c(O)c(C)c(O)c1C(=O)/C=C/c1ccc(O)cc1			CC50 (Influenza A virus [1]): > 120 µM; Activity (Influenza A virus [4]): Active; Activity (Influenza A virus [5]): Active
CCOC(=O)C1=C[C@@H](OC(CC)CC)[C@H](NC(C)=O)[C@@H](N)C1 [OSELTAMIVIR]			Activity (MDCK): 7%
COc1c(C)c2c(c(O)c1C=O)C(=O)C[C@@H](c1ccccc1)O2	256	269	
COc1c(C)c(O)c(C)c2oc(-c3ccccc3)cc(=O)c12	363	414	
Cc1c(O)cc(O)c2c1O[C@H](c1ccccc1)CC2=O	> 500	> 500	
COc1cc(O)c(C)c2c1C(=O)C[C@@H](c1ccccc1)O2	> 500	> 500	
Cc1c(O)c(C)c2c(c1O)C(=O)C[C@@H](c1ccccc1)O2 [DEMETHOXYMATTEUCINOL]	319	334	
COc1c(C)c(O)c(C)c(O)c1C(=O)/C=C/c1ccccc1			CC50 (Influenza A virus [1]): 78.4 µM
